Assay outcomes as filed in PubChem BioAssay.
Only a selection was taken, and hits are over-represented in it overall.
UPR CHOP act: apoptotic UPR (CHOP) activation | CHO-CHOP luciferase reporter, luminescence; percent of tunicamycin response over DMSO baseline | activation, % at 10 µM | 0.34% of 330,000 active | AID 449763;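 active = at 10 µM dose, activation of 40% or more, normalized to positive control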;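 note: 100% = tunicamycin at 10 µg/mL and 0% = DMSO alone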
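Test system: CHO-CHOP cells, stable luciferase reporter of PERK-eIF2a-CHOP signalling | Quantity: 500 CHO-CHOP cells per well | Buffer or medium: F12 plus 10% serum | Compound dosing: 10 µM single point, 0.5% DMSO | Schedule: 6 h compound treatment, 37 °C | Signal: Luciferase luminescence | Control set: Tunicamycin high control, DMSO low control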
CHOP inh: inhibitors of CHOP induction in ER stress response | CHO-K1 CHOP-promoter luciferase, tunicamycin-induced, 15-18 h | inhibition, % at 10 µM | 3.8% of 220,000 active | AID 2732;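 active = compounds that reduced the stress-induced luciferase reporter signal by more than about 70% of percent inhibition, limit read from the data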;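 note: 0% = tunicamycin plus vehicle and 100% = wells without tunicamycin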
PvdQ inh: blocks Pseudomonas aeruginosa PvdQ acylase activity | purified PvdQ acylase, fluorescence plate reader | AID 488965 | inhibition, % at 10 µM | 0.063% of 340,000 active; in the data active = inhibition above about 30%, passing the limit was not always enough;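 note: 0% = vehicle neutral wells and 100% = reference inhibitor wells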
XBP1 UPR activ: adaptive UPR (XBP1) activation; AID 463104; activation, % at 20 µM; 0.33% of 330,000 active; CHO-XBP1 luciferase reporter, IRE1-XBP1 UPR activation, luminescence; percent of tunicamycin response, DMSO as zero;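 active = versus positive control, 20 µM dose yields 30% or more activation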;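 note: 100% = tunicamycin at 10 µg/mL and 0% = DMSO only wells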
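Assay system: CHO-XBP1 luciferase reporter cells; Schedule: 6 h treatment, 37 °C; Detection: glow luminescence from Steady-Glo reagent; Benchmarks: high control tunicamycin 10 µg/mL final, low control DMSO vehicle only.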
CHOP confirm: confirmation of CHOP induction inhibitors; shares compounds with CHOP inh; CHO-CHOP promoter luciferase reporter, tunicamycin-induced, luminescence; inhibition, % at 10 µM; 45% of 2,100 active;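 active = mean of three repeat readings of reporter signal inhibition above a set limit, cut at about 70% in these data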;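 note: 0% = tunicamycin plus vehicle and 100% = wells lacking tunicamycin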
CHOP UPR conf: confirmation of apoptotic unfolded protein response (CHOP) activators | 64% of 1,000 active | shares compounds with UPR CHOP act | CHO-CHOP cells, CHOP-luciferase reporter luminescence; percent of tunicamycin response, DMSO as zero | activation, % at 10 µM; in the data active = activation above about 33%;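 note: 0% = DMSO wells and 100% = tunicamycin 10 µg/mL wells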
XBP1 UPR conf: adaptive UPR (XBP1) activation, confirmed | activation, % at 20 µM | CHO-XBP1 IRE1-XBP1 luciferase reporter, luminescence | shares compounds with XBP1 UPR activ | AID 485299 | 63% of 1,000 active;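 active = reporter signal at least 30% of the positive control's activation in two or more of four replicate wells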;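 note: plate controls were DMSO negative control for no effect and tunicamycin 10 µg/mL positive control for full effect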
An asterisk follows results filed as active; . = not tested or not shown.

SMILES | UPR CHOP act | CHOP inh | PvdQ inh | XBP1 UPR activ | CHOP confirm | XBP1 UPR conf | others
COc1ccc2cc(C)c3nnc(SCC(=O)Nc4nc(-c5ccc(F)cc5)cs4)n3c2c1 | 160* | 105* | -15 | 216* | 7 | 216* | CHOP UPR conf=88*
COc1ccc(C)cc1Nc1nc(N)c2cc(OC)c(OC)cc2n1 | 0 | . | -8 | 7 | . | .
O=C(NCCCN1CCN(CCCNC(=O)c2cc([N+](=O)[O-])ccc2Cl)CC1)c1cc([N+](=O)[O-])ccc1Cl | 2 | 10 | -10 | 4 | . | .
C=C(C)C(=O)OC1(C(F)(F)F)Oc2cc(C)ccc2NC1=O (centres undefined) | 45* | 109* | -12 | -5 | 116* | . | CHOP UPR conf=20
COC(=O)/C(=C1/Oc2cc(C)oc(=O)c2S1)C(F)(F)F | 5 | 111* | 10 | -4 | 112* | .
CC(C)Cn1c2c(c(=O)[nH]c1=O)C(C(F)(F)F)(C(F)(F)F)N=C(CCC1CCCCC1)N2 | 12 | 102* | -15 | 33* | 82* | 38*
COc1ccc(C(CCNCc2ccc(F)cc2)c2ccc(F)cc2)cc1 (centres undefined) | 4 | 101* | 6 | 48* | 105* | 65*
Cc1cccc(NC(=O)NCCN2CCN(c3ccccc3)CC2)c1C | 2 | . | 3 | -2 | . | .
C=C(C)c1sc(-c2ccc(Cl)cc2)nc1C | 2 | . | -23 | 0 | . | .
COc1ccc(NC(=O)Cn2c(=O)n(-c3ccccc3)c(=O)c3oc4ccccc4c32)c(OC)c1 | 2 | -6 | -10 | -2 | . | .
Cc1cccc(NC(=O)CSc2nc(C)c(CC(=O)c3ccc(Br)cc3)c(C)c2C#N)c1C | 28 | 103* | -7 | 48* | 106* | 98*
COc1ccc(Cn2c(C)c(C)c(C#N)c2NC(=O)Nc2ccc(Cl)cc2)cc1 | -1 | 106* | -6 | 0 | 103* | .
O=[N+]([O-])c1ccc(/C=N/n2c(C3CCCCC3)n[nH]c2=S)cc1 | 1 | 105* | -2 | 34* | 113* | 3
Cc1ccc(S(=O)(=O)C2(C(=O)NCCc3ccccc3)CC2)cc1 | 0 | . | -18 | -2 | . | .
COc1cc(/C=C(\C#N)c2nc3ccccc3[nH]2)cc(Br)c1OCc1ccc(F)cc1 | 1 | 104* | -18 | 110* | 84* | 128*
COc1ccc(C2=NS(=O)(=O)N(C)C(C(=O)NC3CCCCC3)=C2)cc1OC | 0 | . | -7 | -2 | . | .
COC(=O)c1ccc2c(c1)C(C)(C)C(/C=C/c1ccc(O)cc1)=[N+]2C | -11 | 112* | -14 | -7 | 138* | .
O=C(NCc1ccccc1Cl)C1CCCN1S(=O)(=O)c1ccccc1F (centres undefined) | 2 | . | 8 | 1 | . | .
CCOc1ccc(C(=O)Nc2ccc(NC(=O)c3ccco3)c(Cl)c2)cc1Cl | 13 | 101* | -28 | 48* | 60 | 120*
COc1ccc(CNC(=O)[C@@H]2CC=C[C@@H]3CCN(Cc4ccc(Cl)c(Cl)c4)C(=O)[C@@H]32)cc1 | -2 | . | -3 | -2 | . | .
CCCCOc1ccc(N(CC(=O)NC2CCCCC2)C(=O)CCC(=O)Nc2ccccn2)cc1 | 0 | . | -12 | -1 | . | .
CN(C)c1ccc(C2CNC(c3ccc(Cl)c([N+](=O)[O-])c3)c3[nH]c4ccccc4c32)cc1 (centres undefined) | -1 | 57 | -12 | -1 | . | .
CC(C)=CCc1c(O)ccc2c1OC(c1ccc(O)c(O)c1)CC2=O (centres undefined) | 69* | 41 | -8 | 15 | . | . | CHOP UPR conf=27
CCOc1ccc(/C=C/C(O)=C2/C(=O)NC3(C)CC2c2ccccc2O3)cc1OC (centres undefined) | 46* | 96* | -2 | 41* | 64 | 46* | CHOP UPR conf=19
Cc1ccc(Cn2c(SCC(=O)Nc3cc(C)on3)nc3ccccc3c2=O)cc1 | 2 | 104* | -14 | 52* | 124* | 48*
